Active and inactive are the calls of the source. The rule behind the calls is not given here.
Assays:
Sarcoma-180 [1] = assay: Antitumor activity against mouse Sarcoma 180 cells allografted in Swiss mouse assessed as survival at 9 mg/kg, ip three doses were given at 24 hrs interval starting 24 hrs after allograft injection measured after 5 days; format: functional, organism-based; set-up: dose 9 mg/kg
In short: (§1)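 Swiss mice were injected ip with 10^6 ascitic sarcoma 180 cells. Three daily ip doses followed, the first 24 h after cell injection. The read-out was the number of mice surviving at 5 days, out of 6 treated.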

Sarcoma-180 [2] = assay: Antitumor activity against mouse Sarcoma 180 cells allografted in Swiss mouse assessed as survival time at 9 mg/kg, ip three doses were given at 24 hrs interval starting 24 hrs after allograft injection relative to control; format: functional; conditions: route intraperitoneal
In short: (§2)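 Swiss mice inoculated ip with 10^6 ascitic sarcoma 180 cells. Compound given ip daily ×3 at 24-h intervals, starting 24 h after inoculation. Controls received isotonic saline on the same schedule; 6 mice per group. Mice alive at 60 days counted as 60 days in mean survival (±SD).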

Sarcoma-180 [3] = assay: Antitumor activity against mouse Sarcoma 180 cells allografted in Swiss mouse assessed as cure at 9 mg/kg, ip three doses were given at 24 hrs interval starting 24 hrs after allograft injection measured after 60 days; format: functional, organism-based; set-up: dose 9 mg/kg
In short: (§3)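 Swiss mice given 10^6 ascitic sarcoma 180 cells ip. Starting 24 h later, three ip doses were given 24 h apart. Controls got isotonic salt solution on the same schedule. A cure was a mouse alive with no evidence of cancer cells 60 days after cell injection, reported per 6 mice.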

[4] = Redox potential of the compound in alcohol-water solution; conditions: buffer
[5] = Half life of the compound in water at pH 7 at 25 degC by spectrophotometry; format: physicochemical
In short: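 Compound dissolved in absolute ethanol, then diluted into 0.01 M Tris buffer brought to pH 7 with HCl, 25 °C. Absorbance at λmax followed over hours or days; log absorbance vs time fitted by least squares, rate constant and half-time taken from the slope.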

Sarcoma-180 [6] = assay: Antitumor activity against mouse Sarcoma 180 cells allografted in Swiss mouse assessed as weight gain at 9 mg/kg, ip three doses were given at 24 hrs interval starting 24 hrs after allograft injection measured after 3 days relative to control; format: functional; conditions: route intraperitoneal
In short: (§4)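 Ascitic sarcoma 180 model in Swiss mice: 10^6 cells ip, then three ip doses at 24-h intervals beginning 24 h later. Mice were weighed 1 day after cell injection and again 3 days later (24 h after the third dose). Percent weight gain of treated mice was compared with saline-treated controls on the same schedule.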

Sarcoma-180 [7] = assay: Antitumor activity against mouse Sarcoma 180 cells allografted in Swiss mouse at 9 mg/kg, ip three doses were given at 24 hrs interval starting 24 hrs after allograft injection relative to control; format: functional; conditions: route intraperitoneal
In short: (§5)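 Swiss mice given 10^6 ascitic sarcoma 180 cells ip; three ip doses at 24-h intervals starting 24 h later; controls received isotonic salt solution on the same schedule. […] Cures = alive without cancer cells at 60 days.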

[8] = Acute toxicity in single ip dosed Swiss mouse assessed as death up to 5 days; format: organism-based; conditions: in vivo
In short: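 Male Swiss mice given one ip dose. LD50 taken as the single dose killing 50% of animals within 5 days.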

Sarcoma-180 [9] = assay: Antitumor activity against mouse Sarcoma 180 cells allografted in Swiss mouse assessed as survival at 200 mg/kg, ip three doses were given at 24 hrs interval starting 24 hrs after allograft injection measured after 5 days; format: functional, organism-based; set-up: dose 200 mg/kg; in short: as §1
Sarcoma-180 [10] = assay: Antitumor activity against mouse Sarcoma 180 cells allografted in Swiss mouse at 200 mg/kg, ip three doses were given at 24 hrs interval starting 24 hrs after allograft injection relative to control; format: functional; conditions: route intraperitoneal
In short: (§6)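 Swiss mice received 10^6 ascitic sarcoma 180 cells ip, then three ip doses 24 h apart starting at 24 h. Controls got isotonic salt solution on the same schedule. T/C% is mean survival time of treated over controls (6 mice per group).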

Sarcoma-180 [11] = assay: Antitumor activity against mouse Sarcoma 180 cells allografted in Swiss mouse assessed as weight gain at 200 mg/kg, ip three doses were given at 24 hrs interval starting 24 hrs after allograft injection measured after 3 days relative to control; format: functional; conditions: route intraperitoneal; in short: as §4
Sarcoma-180 [12] = assay: Antitumor activity against mouse Sarcoma 180 cells allografted in Swiss mouse assessed as survival time at 200 mg/kg, ip three doses were given at 24 hrs interval starting 24 hrs after allograft injection relative to control; format: functional; conditions: route intraperitoneal; in short: as §2
Sarcoma-180 [13] = assay: Antitumor activity against mouse Sarcoma 180 cells allografted in Swiss mouse assessed as survival time at 5 mg/kg, ip three doses were given at 24 hrs interval starting 24 hrs after allograft injection relative to control; format: functional; conditions: route intraperitoneal; in short: as §2
Sarcoma-180 [14] = assay: Antitumor activity against mouse Sarcoma 180 cells allografted in Swiss mouse assessed as survival at 5 mg/kg, ip three doses were given at 24 hrs interval starting 24 hrs after allograft injection measured after 5 days; format: functional, organism-based; set-up: dose 5 mg/kg; in short: as §1
Sarcoma-180 [15] = assay: Antitumor activity against mouse Sarcoma 180 cells allografted in Swiss mouse assessed as weight gain at 5 mg/kg, ip three doses were given at 24 hrs interval starting 24 hrs after allograft injection measured after 3 days relative to control; format: functional; conditions: route intraperitoneal; in short: as §4
Sarcoma-180 [16] = assay: Antitumor activity against mouse Sarcoma 180 cells allografted in Swiss mouse at 5 mg/kg, ip three doses were given at 24 hrs interval starting 24 hrs after allograft injection relative to control; format: functional; conditions: route intraperitoneal; in short: as §6
Sarcoma-180 [17] = assay: Antitumor activity against mouse Sarcoma 180 cells allografted in Swiss mouse assessed as survival at 90 mg/kg, ip three doses were given at 24 hrs interval starting 24 hrs after allograft injection measured after 5 days; format: functional, organism-based; set-up: dose 90 mg/kg; in short: as §1
Sarcoma-180 [18] = assay: Antitumor activity against mouse Sarcoma 180 cells allografted in Swiss mouse assessed as weight gain at 90 mg/kg, ip three doses were given at 24 hrs interval starting 24 hrs after allograft injection measured after 3 days relative to control; format: functional; conditions: route intraperitoneal; in short: as §4
Sarcoma-180 [19] = assay: Antitumor activity against mouse Sarcoma 180 cells allografted in Swiss mouse assessed as survival time at 90 mg/kg, ip three doses were given at 24 hrs interval starting 24 hrs after allograft injection relative to control; format: functional; conditions: route intraperitoneal; in short: as §2
Sarcoma-180 [20] = assay: Antitumor activity against mouse Sarcoma 180 cells allografted in Swiss mouse at 90 mg/kg, ip three doses were given at 24 hrs interval starting 24 hrs after allograft injection relative to control; format: functional; conditions: route intraperitoneal; in short: as §5
Sarcoma-180 [21] = assay: Antitumor activity against mouse Sarcoma 180 cells allografted in Swiss mouse assessed as cure at 8 mg/kg, ip three doses were given at 24 hrs interval starting 24 hrs after allograft injection measured after 60 days; format: functional, organism-based; set-up: dose 8 mg/kg; in short: as §3
Sarcoma-180 [22] = assay: Antitumor activity against mouse Sarcoma 180 cells allografted in Swiss mouse assessed as weight gain at 8 mg/kg, ip three doses were given at 24 hrs interval starting 24 hrs after allograft injection measured after 3 days relative to control; format: functional; conditions: route intraperitoneal; in short: as §4
Sarcoma-180 [23] = assay: Antitumor activity against mouse Sarcoma 180 cells allografted in Swiss mouse assessed as survival time at 8 mg/kg, ip three doses were given at 24 hrs interval starting 24 hrs after allograft injection relative to control; format: functional; conditions: route intraperitoneal; in short: as §2
Sarcoma-180 [24] = assay: Antitumor activity against mouse Sarcoma 180 cells allografted in Swiss mouse at 8 mg/kg, ip three doses were given at 24 hrs interval starting 24 hrs after allograft injection relative to control; format: functional; conditions: route intraperitoneal; in short: as §5
Sarcoma-180 [25] = assay: Antitumor activity against mouse Sarcoma 180 cells allografted in Swiss mouse assessed as survival at 8 mg/kg, ip three doses were given at 24 hrs interval starting 24 hrs after allograft injection measured after 5 days; format: functional, organism-based; set-up: dose 8 mg/kg; in short: as §1
Sarcoma-180 [26] = assay: Antitumor activity against mouse Sarcoma 180 cells allografted in Swiss mouse assessed as weight gain at 22.5 mg/kg, ip three doses were given at 24 hrs interval starting 24 hrs after allograft injection measured after 3 days relative to control; format: functional; conditions: route intraperitoneal; in short: as §4
Sarcoma-180 [27] = assay: Antitumor activity against mouse Sarcoma 180 cells allografted in Swiss mouse assessed as survival time at 22.5 mg/kg, ip three doses were given at 24 hrs interval starting 24 hrs after allograft injection relative to control; format: functional; conditions: route intraperitoneal; in short: as §2
Sarcoma-180 [28] = assay: Antitumor activity against mouse Sarcoma 180 cells allografted in Swiss mouse at 22.5 mg/kg, ip three doses were given at 24 hrs interval starting 24 hrs after allograft injection relative to control; format: functional; conditions: route intraperitoneal; in short: as §6

## O=C1C(Br)=CC(=NBr)C=C1Br
Sarcoma-180 [1]
  Activity: Active
Sarcoma-180 [2]
  Survival: 22.8 days
Sarcoma-180 [3]
  Activity: inactive
[4]
  Redox potential: 0.678 V
[5]
  half-life: 10.4 h
Sarcoma-180 [6]
  Activity: -3%
Sarcoma-180 [7]
  T/C: 178%
[8]
  LD50 at 120 h: 25 mg/kg

## O=C1C=C/C(=N/O)C(I)=C1
Sarcoma-180 [9]
  Activity: Active
Sarcoma-180 [10]
  T/C: 171%
Sarcoma-180 [11]
  Activity: 0%
[4]
  Redox potential: 0.531 V
Sarcoma-180 [12]
  Survival: 23.7 days
[8]
  LD50 at 120 h: 550 mg/kg

## O=C1C=CC(=NCl)C=C1
Sarcoma-180 [13]
  Survival: 40.5 days
Sarcoma-180 [14]
  Activity: Active
[4]
  Redox potential: 0.652 V
[5]
  half-life: 35.3 h
[8]
  LD50 at 120 h: 12.5 mg/kg
Sarcoma-180 [15]
  Activity: -6.9%
Sarcoma-180 [16]
  T/C: 246%

## O=C1C=C/C(=N/O)C(Cl)=C1
Sarcoma-180 [17]
  Activity: Active
Sarcoma-180 [18]
  Activity: -2.4%
[4]
  Redox potential: 0.537 V
Sarcoma-180 [19]
  Survival: 39 days
Sarcoma-180 [20]
  T/C: 304%
[8]
  LD50 at 120 h: 380 mg/kg

## O=C1C(Cl)=CC(=NBr)C=C1Cl
Sarcoma-180 [21]
  Activity: inactive
Sarcoma-180 [22]
  Activity: -5.1%
[5]
  half-life: 3.7 h
Sarcoma-180 [23]
  Survival: 27.2 days
[8]
  LD50 at 120 h: 20 mg/kg
Sarcoma-180 [24]
  T/C: 165%
Sarcoma-180 [25]
  Activity: Active

## O=C1C(Br)=CC(=NCl)C=C1Br
Sarcoma-180 [26]
  Activity: -25%
Sarcoma-180 [27]
  Survival: 41 days
[4]
  Redox potential: 0.665 V
Sarcoma-180 [28]
  T/C: 218%
[5]
  half-life: 23.3 h
[8]
  LD50 at 120 h: 63 mg/kg

Source: ChEMBL document CHEMBL3271988, “Nitrogen analogues of 1,4-benzoquinones. Activities against the ascitic sarcoma 180 of mice” (J Med Chem, 1978)
